Experimental data published in ChEMBL document CHEMBL1129059, “Antitumor properties of some 2-[(dimethylamino)methyl]phenylgold(III) complexes” (J Med Chem, 1996).
Where “and” joins values, the source holds several entries; their conditions need not be identical. Equal values may be shown once.

How the values were obtained:
SW 1116 = assay: Compound was tested for in vitro growth inhibition of primary panel tumor cell line SW1116; type: functional, cell-based, Homo sapiens
Procedure, shortened: (§1)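 Primary-panel lines kept in L15, RPMI 1640 plus pyruvate, or MEM, each with 10% FBS. Cells were seeded at 5×10^4–10^5 cells/mL, preincubated 24 h, then exposed 4 h to 0–200 μg/mL from a 2 mg/mL stock in 10% DMA/PBS. After washout and 72 h further growth, cells were read by SRB. IC50 was the concentration giving 50% survival versus untreated controls.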

SW-620 [1] = assay: Compound was tested for in vitro growth inhibition of primary panel tumor cell lines SW620; type: functional, cell-based, Homo sapiens; procedure, shortened: as §1
HT-29 = assay: Compound was tested for in vitro growth inhibition of primary panel tumor cell line HT-29/219; type: functional, cell-based, Homo sapiens; procedure, shortened: as §1
SK-OV-3 [2] = assay: Compound was tested for in vitro growth inhibition of primary panel tumor cell lines SK-OV-3; type: functional, cell-based, Homo sapiens; procedure, shortened: as §1
A2780 [3] = assay: Compound was tested for in vitro growth inhibition of Ovarian carcinoma cell line panel A2780-R; type: functional, cell-based, Homo sapiens
Procedure, shortened: (§2)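 Ovarian lines grown as monolayers in DMEM with 10% FBS, insulin, hydrocortisone and L-glutamine under 6% CO2. Cells were seeded at 3–5 × 10³/well and left to attach overnight. Compounds were freshly dissolved in DMA or water and applied for 96 h in quadruplicate wells. Growth was measured by SRB and reported as IC50.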

HX62 cell line = assay: Compound was tested for in vitro growth inhibition of Ovarian carcinoma cell line panel HX62; type: functional, cell-based, Homo sapiens; procedure, shortened: as §2
HT-1376 = assay: Compound was tested for in vitro growth inhibition of primary panel tumor cell line HT1376; type: functional, cell-based, Homo sapiens; procedure, shortened: as §1
[4] = Solubility at 25 degrees Celsius in 1-Octanol; type: physicochemical
Procedure, shortened: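 A sample was tumbled in 1-octanol at 25 °C for 24 h and filtered. An aliquot was evaporated and the residue taken up in dilute aqua regia. Gold content was determined as for the aqueous samples, with indium as internal standard.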

CH1 [5] = assay: Compound was tested for in vitro growth inhibition of Ovarian carcinoma cell line panel CH1-R; type: functional, cell-based; procedure, shortened: as §2
CH1 [6] = assay: Compound was tested for in vitro growth inhibition of Ovarian carcinoma cell line panel CH1; type: functional, cell-based; procedure, shortened: as §2
[7] = Solubility at 25 degrees Celsius in water; type: physicochemical; conditions: buffer
Procedure, shortened: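 5–10 mg sample was tumbled in 5.0 mL water at 25 °C for 24 h and filtered. The solution was diluted as needed and gold was quantified with 1 ppm indium as internal standard.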

A2780 [8] = assay: Compound was tested for in vitro growth inhibition of Ovarian carcinoma cell line panel A2780; type: functional, cell-based, Homo sapiens; procedure, shortened: as §2
ZR-75-1 = assay: Compound was tested for in vitro growth inhibition of primary panel tumor cell line ZR-75-1; type: functional, cell-based, Homo sapiens; procedure, shortened: as §1
SK-OV-3 [9] = assay: Compound was tested for in vitro growth inhibition of Ovarian carcinoma cell line panelSK-OV-3; type: functional, cell-based, Homo sapiens; procedure, shortened: as §2
SW-620 [10] = assay: Compound was tested for in vitro growth inhibition of primary panel tumor cell line SW620; type: functional, cell-based, Homo sapiens; procedure, shortened: as §1
SK-OV-3 [11] = assay: Compound was tested for in vitro growth inhibition of Ovarian carcinoma cell line panel SK-OV-3; type: functional, cell-based, Homo sapiens; procedure, shortened: as §2
SK-OV-3 [12] = assay: Compound was tested for in vitro growth inhibition of primary panel tumor cell line SK-OV-3; type: functional, cell-based, Homo sapiens; procedure, shortened: as §1
Mus musculus [13] = assay: Compound was evaluated for antitumor activity (RTV) in HT1376 carcinoma Xenograft, at a dosage 8.75 mg/kg on day 7; type: functional, organism-based; set-up: dose 8.75 mg/kg
Procedure, shortened: (§3)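 HT1376 tumor fragments implanted subcutaneously in nude mice flanks; mice with established palpable tumors randomized into groups of 6 (controls 10). Compounds given intraperitoneally as suspensions in 0.5% carboxymethylcellulose in 0.9% saline, on days 0, 7, 14 and 21. Tumor dimensions on days 0, 7, 14, 21, 28. RTV = 100(mean tumor volume at assessment)/(mean start volume).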

Mus musculus [14] = assay: Compound was evaluated for antitumor activity (T/C) in HT1376 carcinoma Xenograft, at a dosage 8.75 mg/kg on day 14; type: functional, organism-based; set-up: dose 8.75 mg/kg
Procedure, shortened: (§4)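 Nude mice carrying subcutaneous flank HT1376 fragments; treatment began once tumors were established and palpable, randomized into groups of 6 treated and 10 control mice. Dosing was ip as a suspension in 0.5% carboxymethylcellulose in 0.9% saline on days 0, 7, 14 and 21, at the MTD and two 2-fold dilutions. Tumors were measured on days 0-28. RTV = 100(mean volume at assessment)/(mean start volume); T/C = treated RTV/control RTV.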

Mus musculus [15] = assay: Compound was evaluated for antitumor activity (T/C) in HT1376 carcinoma Xenograft, at a dosage 8.75 mg/kg on day 7; type: functional, organism-based; set-up: dose 8.75 mg/kg; procedure, shortened: as §4
Mus musculus [16] = assay: Compound was evaluated for antitumor activity (T/C) in HT1376 carcinoma Xenograft, at a dosage 17.5 mg/kg on day 7; type: functional, organism-based; set-up: dose 17.5 mg/kg
Procedure, shortened: (§5)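 Subcutaneous HT1376 xenografts in nude mice, 6 per treated group and 10 controls. Intraperitoneal dosing as suspensions in 0.5% carboxymethylcellulose/0.9% saline on days 0, 7, 14, 21; tumors measured weekly to day 28. T/C = RTV of treated group / RTV of untreated control group; significance by t-test at the 5% level.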

Mus musculus [17] = assay: Compound was evaluated for antitumor activity (RTV) in HT1376 carcinoma Xenograft, at a dosage 17.5 mg/kg on day 14; type: functional, organism-based; set-up: dose 17.5 mg/kg; procedure, shortened: as §3
Mus musculus [18] = assay: Compound was evaluated for antitumor activity (T/C) in HT1376 carcinoma Xenograft, at a dosage 17.5 mg/kg on day 28; type: functional, organism-based; set-up: dose 17.5 mg/kg; procedure, shortened: as §5
Mus musculus [19] = assay: Compound was evaluated for antitumor activity (RTV) in HT1376 carcinoma Xenograft, at a dosage 17.5 mg/kg on day 28; type: functional, organism-based; set-up: dose 17.5 mg/kg; procedure, shortened: as §3
Mus musculus [20] = assay: Compound was evaluated for antitumor activity (RTV) in HT1376 carcinoma Xenograft, at a dosage 35 mg/kg on day 7; type: functional, organism-based; set-up: dose 35 mg/kg; procedure, shortened: as §3
Mus musculus [21] = assay: Compound was evaluated for antitumor activity (T/C) in HT1376 carcinoma Xenograft, at a dosage 35 mg/kg on day 14; type: functional, organism-based; set-up: dose 35 mg/kg; procedure, shortened: as §4
[22] = Range is evaluated. (Highest IC50/Lowest IC50); type: functional
Mus musculus [23] = assay: Compound was evaluated for antitumor activity (RTV) in HT1376 carcinoma Xenograft, at a dosage 35 mg/kg on day 21; type: functional, organism-based; set-up: dose 35 mg/kg; procedure, shortened: as §3
Mus musculus [24] = assay: Compound was evaluated for antitumor activity (T/C) in HT1376 carcinoma Xenograft, at a dosage 35 mg/kg on day 28; type: functional, organism-based; set-up: dose 35 mg/kg; procedure, shortened: as §4
Mus musculus [25] = assay: Compound was evaluated for antitumor activity (T/C) in HT1376 carcinoma Xenograft, at a dosage 8.75 mg/kg on day 28; type: functional, organism-based; set-up: dose 8.75 mg/kg; procedure, shortened: as §4
Mus musculus [26] = assay: Compound was evaluated for antitumor activity (T/C) in HT1376 carcinoma Xenograft, at a dosage 8.75 mg/kg on day 21; type: functional, organism-based; set-up: dose 8.75 mg/kg; procedure, shortened: as §4
Mus musculus [27] = assay: Compound was evaluated for antitumor activity (RTV) in HT1376 carcinoma Xenograft, at a dosage 35 mg/kg on day 28; type: functional, organism-based; set-up: dose 35 mg/kg; procedure, shortened: as §3
Mus musculus [28] = assay: Compound was evaluated for antitumor activity (RTV) in HT1376 carcinoma Xenograft, at a dosage 8.75 mg/kg on day 14; type: functional, organism-based; set-up: dose 8.75 mg/kg; procedure, shortened: as §3
Mus musculus [29] = assay: Compound was evaluated for antitumor activity (T/C) in HT1376 carcinoma Xenograft, at a dosage 17.5 mg/kg on day 14; type: functional, organism-based; set-up: dose 17.5 mg/kg; procedure, shortened: as §5
Mus musculus [30] = assay: Compound was evaluated for antitumor activity (T/C) in HT1376 carcinoma Xenograft, at a dosage 35 mg/kg on day 7; type: functional, organism-based; set-up: dose 35 mg/kg; procedure, shortened: as §4
Mus musculus [31] = assay: Compound was evaluated for antitumor activity (RTV) in HT1376 carcinoma Xenograft, at a dosage 8.75 mg/kg on day 21; type: functional, organism-based; set-up: dose 8.75 mg/kg; procedure, shortened: as §3
Mus musculus [32] = assay: Compound was evaluated for antitumor activity (RTV) in HT1376 carcinoma Xenograft, at a dosage 17.5 mg/kg on day 21; type: functional, organism-based; set-up: dose 17.5 mg/kg; procedure, shortened: as §3
Mus musculus [33] = assay: Compound was evaluated for antitumor activity (RTV) in HT1376 carcinoma Xenograft, at a dosage 17.5 mg/kg on day 7; type: functional, organism-based; set-up: dose 17.5 mg/kg; procedure, shortened: as §3
Mus musculus [34] = assay: Compound was evaluated for antitumor activity (T/C) in HT1376 carcinoma Xenograft, at a dosage 17.5 mg/kg on day 21; type: functional, organism-based; set-up: dose 17.5 mg/kg; procedure, shortened: as §5
Mus musculus [35] = assay: Compound was evaluated for antitumor activity (T/C) in HT1376 carcinoma Xenograft, at a dosage 35 mg/kg on day 21; type: functional, organism-based; set-up: dose 35 mg/kg; procedure, shortened: as §4
Mus musculus [36] = assay: Compound was evaluated for antitumor activity (RTV) in HT1376 carcinoma Xenograft, at a dosage 35 mg/kg on day 14; type: functional, organism-based; set-up: dose 35 mg/kg; procedure, shortened: as §3
Mus musculus [37] = assay: Compound was evaluated for antitumor activity (RTV) in HT1376 carcinoma Xenograft, at a dosage 8.75 mg/kg on day 28; type: functional, organism-based; set-up: dose 8.75 mg/kg; procedure, shortened: as §3

Dichloro[2-(dimethylamino)methyl]phenyl-C,N]gold-(III)
IC50 (SW 1116): 119 µM
IC50 (SW-620 [1]): 124 µM
IC50 (HT-29): 55 µM
IC50 (SK-OV-3 [2]): 45 µM
IC50 (A2780 [3]): 47 µM
IC50 (HX62 cell line): 57 µM
IC50 (HT-1376): 30 µM
Solubility [4]: 920 µM
IC50 (CH1 [5]): 22 µM
IC50 (CH1 [6]): 13 µM
Solubility [7]: 250 µM
IC50 (A2780 [8]): 8.2 µM
IC50 (ZR-75-1): 27 µM
IC50 (SK-OV-3 [9]): 109 µM

Bis(thiocyanato)[2-(dimethylamino)methyl]phenyl-C,N]gold-(III)
IC50 (SW 1116): 47 µM
IC50 (SW-620 [10]): 51 µM
IC50 (HT-29): 25 µM
IC50 (A2780 [3]): 26 µM
IC50 (HX62 cell line): 31 µM
IC50 (HT-1376): 6.7 µM
Solubility [4]: 780 µM
IC50 (SK-OV-3 [11]): 39 µM
IC50 (CH1 [5]): 11 µM
IC50 (CH1 [6]): 10 µM
Solubility [7]: 130 µM
IC50 (A2780 [8]): 2 µM
IC50 (ZR-75-1): 34 µM
IC50 (SK-OV-3 [12]): 20 µM

Malonato[2-(dimethylamino)methyl]phenyl-C,N]gold-(III)
RTV (Mus musculus [13]): 264
T/C (Mus musculus [14]): 1
T/C (Mus musculus [15]): 1
T/C (Mus musculus [16]): 1.01
RTV (Mus musculus [17]): 451
T/C (Mus musculus [18]): 0.76
RTV (Mus musculus [19]): 802
RTV (Mus musculus [20]): 210
T/C (Mus musculus [21]): 0.57
Range [22]: 7.3 and 11.1
RTV (Mus musculus [23]): 488
T/C (Mus musculus [24]): 0.77
T/C (Mus musculus [25]): 1.17
T/C (Mus musculus [26]): 1.06
RTV (Mus musculus [27]): 816
RTV (Mus musculus [28]): 513
T/C (Mus musculus [29]): 0.88
T/C (Mus musculus [30]): 0.8
RTV (Mus musculus [31]): 894
RTV (Mus musculus [32]): 699
RTV (Mus musculus [33]): 266
T/C (Mus musculus [34]): 0.83
T/C (Mus musculus [35]): 0.58
RTV (Mus musculus [36]): 292
RTV (Mus musculus [37]): 1230
